Measurements published in article PMC3706105 (Breast cancer research and treatment, 2012).

Tests used:
MDA-MB-436 [1] = experiment: XTT viability assay; assay type: cell-based, human; details: MDA-MB-436, XTT
In short: (§1)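 Seeding in normal growth medium in 96-well plates: 1500 cells/well for MCF10A, MDA-MB-231 and MDA-MB-436, 4000 for MCF-7. Next day, phenol-free DMEM with 10% charcoal-stripped FBS containing final concentrations of test compound or acetone vehicle, the vehicle matched to the highest dose only. After 3 days, XTT reagent 2–3 h at 37 °C. Absorbance at 450 nm minus 750 nm reference and medium blank, expressed as % of control; IC50 interpolated from sigmoidal dose–response curves.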

MCF-7 mammospheres [2] = experiment: Integrity of mature primary mammospheres; assay type: cell-based, human; details: mature MCF-7 mammospheres; for mammosphere numbers (≥100μM), percentage of vehicle treated control: 5 days of treatment, vehicle control 86.7±6.8
T47D = experiment: XTT viability assay; assay type: cell-based, human
BJ fibroblast = experiment: Cell cycle analysis; assay type: cell-based; details: 5 ppm, 48 hours
ATF2 = experiment: Immunoblot pATF2; assay type: cell-based, human
In short: (§2)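 MDA-MB-231 cells treated with test compound, e.g. 10 ppm for 1–24 h. For P38 inhibition, cells were pretreated 1 h with SB203580, then co-treated 4 h. Lysed in Tris pH 7.5/NP-40/SDS/deoxycholate buffer with phosphatase and protease inhibitors. 20–50 μg protein resolved by 10 or 12% SDS-PAGE, wet-transferred and blocked in 5% BSA/TBS-Tween. Phospho-specific primaries at 1:1000, HRP secondaries at 1:5,000, chemiluminescent detection; band densitometry.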

MCF-7 [3] = experiment: XTT viability assay; assay type: cell-based, human; details: MCF-7, XTT
In short: as §1

MCF10A [4] = experiment: XTT viability assay; assay type: cell-based
MDA-MB-231 cells [5] = experiment: Hoechst33342 nuclear staining; assay type: cell-based, human; details: MDA-MB-231, 5-10 ppm, 24 hours, Hoechst staining
MDA-MB-231 cells [6] = experiment: XTT viability after timed SL exposure and removal; assay type: cell-based, human; details: MDA-MB-231, 5ppm and 10ppm, XTT at 24 hours
In short: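 MDA-MB-231 cells exposed to test compound at 5 or 10 ppm for 2, 4 or 24 h. Medium was then removed, cells washed, and growth medium without compound added. XTT viability read 24 h after treatment start, as % of vehicle controls, mean ± SD; two-tailed paired Student's t-test against vehicle.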

MDA-MB-231 [7] = experiment: Cell cycle analysis; assay type: cell-based, human; details: 48 hours
P38 MAPK = experiment: Immunoblot pP38; assay type: cell-based, human; details: densitometry of immunoblot
In short: as §2

MCF-7 mammospheres [8] = experiment: Mammosphere formation; assay type: cell-based, human; details: MCF-7 primary mammospheres
In short: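 MCF-7 cells trypsinised (0.05% trypsin/EDTA), PBS-washed twice and sieved to single cells. Diluted to 10,000 cells/mL in serum-free phenol-red-free MEBM with 5 μg/ml insulin, 20 ng/ml EGF, 20 ng/ml bFGF, 1× B27 and 0.5 μg/ml hydrocortisone, and plated on ultralow-attachment 96-well plates. Next day, test compound (ppm) or 0.6% acetone final vehicle added; medium replenished every 3–4 days. Spheres over size threshold counted per well at 5×; triplicate wells ± SD, paired t-test.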

MDA-MB-231 [9] = experiment: XTT viability assay; assay type: cell-based, human; details: MDA-MB-231, XTT
In short: as §1

MDA-MB-231 mammospheres = experiment: Mammosphere formation; assay type: cell-based, human
In short: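 Single-cell MDA-MB-231 suspensions grown as mammospheres in serum-free phenol-red-free CnT-27 medium with growth additives on ultralow-attachment 96-well plates. Next day, test compound (ppm) or vehicle (0.6% acetone final) added; medium replenished every 3–4 days. Mammospheres above size threshold counted per well; triplicate wells, mean ± SD, two-tailed paired t-test versus vehicle.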

BJ fibroblasts = experiment: Crystal violet growth assay; assay type: cell-based; details: 0.5 to 10ppm, up to 10 days
In short: (§3)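 Cell seeding in 96-well plates was 1500 cells/well (MDA-MB-231, MDA-MB-436, BJ fibroblasts) or 4000 (MCF-7). Next day, phenol-free DMEM with 10% charcoal-stripped FBS plus test compound at 0.5–10 ppm (1.65–33 μM) or acetone vehicle, for up to 10 days. Plates were fixed and stained 15 min with 0.5% crystal violet/25% methanol, washed, dried, and dye eluted in 0.1 M sodium citrate; absorbance 560 nm, % of vehicle, triplicates ± SD. Day-7 IC50 by linear-regression interpolation.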

ALDH1 = experiment: Aldefluor ALDH1 activity in mammospheres; assay type: cell-based, human; details: MCF-7 primary mammospheres grown with GR-24; vehicle 6%
MCF10A [10] = experiment: Cell cycle analysis; assay type: cell-based; details: 0.5-10ppm, 48 hours
MDA-MB-436 [11] = experiment: Crystal violet growth assay; assay type: cell-based, human
In short: as §3

MDA-MB-436 [12] = experiment: Cell cycle analysis; assay type: cell-based, human; details: MDA-MB-436, 10ppm, 48 hours
MCF-7 [13] = experiment: Cell cycle analysis; assay type: cell-based, human; details: MCF-7, 10ppm, 48 hours
MDA-MB-231 [14] = experiment: Crystal violet growth assay; assay type: cell-based, human
In short: as §3

MCF-7 [15] = experiment: Crystal violet growth assay; assay type: cell-based, human
In short: as §3

[16] = system: MCF-7 secondary mammospheres; experiment: XTT viability assay on mammospheres; assay type: cell-based, human; details: 5 days
MAPKAPK = experiment: Immunoblot pT334 MAPKAPK; assay type: cell-based, human; details: MDA-MB-231, SB203580 exposure
In short: as §2

## CC1=CC(O/C=C2/C(=O)c3c(c4cc(-c5scc6c5OCCO6)ccc4n3C)C2C)OC1=O (stereo not drawn) [ST362]
MDA-MB-436 [1]
  IC50 (ppm) at 72hours: 5.9 ppm
MCF-7 mammospheres [2]; 2.5ppm
  mammosphere numbers (≥100μM), percentage of vehicle treated control: 6±1.7%
MCF-7 mammospheres [2]; 5 and 2.5ppm, after 48 hours
  mammosphere morphology: looser morphology and appeared to be dissociating
MCF-7 mammospheres [2]; 5ppm
  mammosphere numbers (≥100μM), percentage of vehicle treated control: 8.3±3.5%
T47D
  IC50 (ppm) at 72hours: 8.6 ppm
BJ fibroblast; vehicle 0.21
  SubG1/poptosis: 0.72
BJ fibroblast; vehicle 2.510
  Cell Cycle Distribution (%) S: 1.580%
BJ fibroblast; vehicle 10.17
  Cell Cycle Distribution (%) G2: 12.86%
BJ fibroblast; vehicle 84.25
  Cell Cycle Distribution (%) G1: 83.42%
ATF2; MDA-MB-231, immunoblot, SL treatment 4-8 hours
  phosphorylation of ATF2: induced
MCF-7 [3]
  IC50 (ppm) at 72hours: 8.1 ppm
MCF10A [4]
  IC50 (ppm) at 72hours: >15 ppm
MCF10A [4]; between day 10 and 14 (so in the source)
  reduction in viability: 20%
MDA-MB-231 cells [5]
  nuclear changes indicative of apoptosis: increased nuclear condensation and fragmentation
MDA-MB-231 cells [6]; SL removed
  cell viability after 2 hours exposure: No changes in cell viability
MDA-MB-231 cells [6]; SL removed, p<0.01
  cell viability after 4 hours exposure: significant decrease in viability
MDA-MB-231 cells [6]; p<0.001
  cell viability after continual exposure (24h) compared to 4 hours exposure: greater reduction in cell viability
MDA-MB-231 [7]; MDA-MB-231, 5 ppm, vehicle 0.41
  SubG1/poptosis: 4.17
MDA-MB-231 [7]; MDA-MB-231, 5 ppm, vehicle 13.02
  Cell Cycle Distribution (%) S: 11.90%
MDA-MB-231 [7]; MDA-MB-231, 5 ppm, vehicle 24.08
  Cell Cycle Distribution (%) G2: 37.93%
MDA-MB-231 [7]; MDA-MB-231, 5 ppm, vehicle 60.43
  Cell Cycle Distribution (%) G1: 42.17%
P38 MAPK; MDA-MB-231, 4 hours
  increase in pP38 levels compared to vehicle: 5 fold
P38 MAPK; MDA-MB-231, 8 hours
  increase in pP38 levels compared to vehicle: 13 fold
MCF-7 mammospheres [8]; 1ppm
  mammosphere formation: significantly inhibited mammosphere formation
MCF-7 mammospheres [8]; 2.5ppm, 7 days
  mammosphere growth: able to block mammosphere growth
MDA-MB-231 [9]
  IC50 (ppm) at 72hours: 2.9 ppm

## CC1=C[C@H](O/C=C2/C(=O)O[C@@H]3c4ccccc4C[C@H]23)OC1=O [GR-24]
MDA-MB-231 mammospheres; 2.5ppm
  mammosphere growth: severely attenuated
MDA-MB-231 mammospheres; 5ppm
  mammosphere formation: completely blocked
BJ fibroblasts
  growth compared to vehicle: no significant reduction in growth
ALDH1
  ALDH activity (percentage of ALDH positive cells): 2%
MCF10A [10]
  change in cell cycle distribution: no change
MDA-MB-436 [11]; MDA-MB-436, 7 days
  IC50 of long-term proliferation: 5.2 ppm
MDA-MB-436 [11]; read-out: IC50 of long-term proliferation, MDA-MB-436, 7 days
  IC50: 17.2 µM
MDA-MB-436 [12]
  increase in sub-G1/apoptotic fraction compared to vehicle: 3.4 fold
MCF-7 [13]
  change in subG1 fraction: no change
MDA-MB-231 [14]; MDA-MB-231, 7 days
  IC50 of long-term proliferation: 5.7 ppm
MDA-MB-231 [14]; read-out: IC50 of long-term proliferation, MDA-MB-231, 7 days
  IC50: 18.8 µM
MCF-7 [15]; MCF-7, 7 days
  IC50 of long-term proliferation: 5.7 ppm
MCF-7 [15]; read-out: IC50 of long-term proliferation, MCF-7, 7 days
  IC50: 18.8 µM
MDA-MB-231 [7]; MDA-MB-231, 10ppm
  increase in sub-G1/apoptotic fraction compared to vehicle: 4.6 fold
MCF-7 mammospheres [8]; 0.5ppm
  mammosphere growth: inhibited to a lesser degree
MCF-7 mammospheres [8]; 1ppm
  mammosphere formation: severely attenuated
MCF-7 mammospheres [8]; 2.5 –5ppm
  mammosphere formation: completely inhibited
[16]; 2.5ppm
  mammosphere viability (% of vehicle control): 68.6%±12.4
[16]; 5ppm
  reduction of mammosphere viability: approximately 80%
[16]; 5ppm, control 98.4%± 3.4
  mammosphere viability (% of vehicle control): 16.4%± 4.6

## C[S+]([O-])c1ccc(-c2nc(-c3ccncc3)c(-c3ccc(F)cc3)[nH]2)cc1 (stereo not drawn) [SB203580, reference compound]
ATF2; MDA-MB-231, 20 μM to 40 μM
  inhibition of ATF2 phosphorylation following SL treatment: did not inhibit ATF2 phosphorylation
MAPKAPK
  pT334 MAPKAPK phosphorylation: decreased in a dose dependent manner
